Values joined by “and” are separate entries in the source; they are usually repeats but may differ in a detail not shown here. Equal values may be shown once.
System: Fibroblast
Experiment: Multiplex assay against human fibroblast
Format: toxicity, cell-based
Settings: number of replicates 2
How it was run: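 Tubulin, mitochondrial-mass and membrane-permeability phenotypes are per cents of healthy-nucleus cells. Cells were gated by CellPathfinder machine learning into Hoechst high-intensity objects or normal cells, normal cells into healthy, pyknosed or fragmented nuclei, and pyknosed cells into mitotic or apoptotic. Before that, live cells stained at seeding with Hoechst33342, BioTracker Green Microtubule Cytoskeleton Dye, MitoTracker Red and Annexin V Alexa Fluor 680 were imaged on a CQ1 microscope at 37°C and 5% CO2 after compound addition.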

[1] = 12 h, 1 µM, compound concentration 1 uM
[2] = 12 h, 10 µM, compound concentration 10 uM
[3] = 24 h, 1 µM, compound concentration 1 uM
[4] = 24 h, 10 µM, compound concentration 10 uM
[5] = 48 h, 1 µM, compound concentration 1 uM
[6] = 48 h, 10 µM, compound concentration 10 uM

## CS(=O)(=O)c1ccc(C(=O)Nc2cccc(COc3ccc(Br)cc3CN3CC[C@@H](O)C3)c2)c(Cl)c1.O=CO
[1]
  Population Apoptotic (%): 41% and 38%
  Population Fragmented Nuclei (%): 8%
  Population Healthy Nuclei (%): 61% and 73%
  Population Hoechst High Intensity Objects (%): 0%
  Population Mitotic Cells (%): 58% and 61%
  Population Normal (%): 100%
  Population Pyknosed Nuclei (%): 18%
  Total Cell Count: 146 and 167
[2]
  Population Apoptotic (%): 50% and 40%
  Population Fragmented Nuclei (%): 18% and 16%
  Population Healthy Nuclei (%): 55% and 61%
  Population Hoechst High Intensity Objects (%): 0%
  Population Mitotic Cells (%): 49% and 59%
  Population Normal (%): 100%
  Population Pyknosed Nuclei (%): 25% and 22%
  Total Cell Count: 224 and 280
[3]
  Population Apoptotic (%): 60% and 46%
  Population Fragmented Nuclei (%): 14% and 15%
  Population Healthy Nuclei (%): 63% and 67%
  Population Hoechst High Intensity Objects (%): 0%
  Population Mitotic Cells (%): 40% and 53%
  Population Normal (%): 100%
  Population Pyknosed Nuclei (%): 22% and 17%
  Total Cell Count: 156 and 186
[4]
  Population Apoptotic (%): 72% and 79%
  Population Fragmented Nuclei (%): 28% and 23%
  Population Healthy Nuclei (%): 52% and 63%
  Population Hoechst High Intensity Objects (%): 1% and 0%
  Population Mitotic Cells (%): 27% and 20%
  Population Pyknosed Nuclei (%): 18% and 13%
  Total Cell Count: 262 and 331
[5]
  Population Apoptotic (%): 71% and 57%
  Population Fragmented Nuclei (%): 18% and 16%
  Population Healthy Nuclei (%): 62% and 67%
  Population Hoechst High Intensity Objects (%): 0%
  Population Mitotic Cells (%): 28% and 42%
  Population Normal (%): 100%
  Population Pyknosed Nuclei (%): 18% and 15%
  Total Cell Count: 154 and 164
[6]
  Population Apoptotic (%): 84% and 82%
  Population Fragmented Nuclei (%): 32% and 30%
  Population Healthy Nuclei (%): 56% and 58%
  Population Hoechst High Intensity Objects (%): 1% and 0%
  Population Mitotic Cells (%): 15% and 17%
  Population Normal (%): 100%
  Population Pyknosed Nuclei (%): 10%
  Total Cell Count: 300 and 395

## CS(=O)(=O)c1ccc(C(=O)Nc2cc(F)cc(COc3ccc(Br)cc3CN3CC[C@H](O)C3)c2)c(Cl)c1.O=CO
[1]
  Population Apoptotic (%): 47% and 46%
  Population Healthy Nuclei (%): 54% and 67%
  Population Mitotic Cells (%): 52% and 53%
  Population Pyknosed Nuclei (%): 32% and 19%
  Total Cell Count: 177 and 249
[2]
  Population Apoptotic (%): 54% and 58%
  Population Fragmented Nuclei (%): 16% and 19%
  Population Healthy Nuclei (%): 51% and 54%
  Population Mitotic Cells (%): 45% and 41%
  Population Pyknosed Nuclei (%): 31% and 26%
  Total Cell Count: 197 and 232
[3]
  Population Apoptotic (%): 56% and 57%
  Population Fragmented Nuclei (%): 17% and 22%
  Population Healthy Nuclei (%): 55% and 57%
  Population Mitotic Cells (%): 43% and 42%
  Population Pyknosed Nuclei (%): 26% and 20%
  Total Cell Count: 195 and 268
[4]
  Population Fragmented Nuclei (%): 18%
  Population Healthy Nuclei (%): 57% and 54%
  Population Mitotic Cells (%): 9% and 16%
  Population Pyknosed Nuclei (%): 23% and 22%
  Total Cell Count: 187 and 243
[5]
  Population Apoptotic (%): 76%
  Population Fragmented Nuclei (%): 21%
  Population Healthy Nuclei (%): 57% and 61%
  Population Mitotic Cells (%): 21% and 23%
  Population Pyknosed Nuclei (%): 20% and 14%
  Total Cell Count: 201 and 289
[6]
  Population Apoptotic (%): 97%
  Population Fragmented Nuclei (%): 17% and 19%
  Population Healthy Nuclei (%): 54%
  Population Mitotic Cells (%): 2% and 7%
  Population Pyknosed Nuclei (%): 28% and 25%
  Total Cell Count: 144 and 211

## CS(=O)(=O)c1ccc(C(=O)Nc2cccc(COc3ccc(Br)cc3CN3CC[C@H](O)C3)c2)cc1.O=CO
[1]
  Population Fragmented Nuclei (%): 13% and 4%
  Population Healthy Nuclei (%): 48% and 65%
  Population Hoechst High Intensity Objects (%): 0%
  Population Mitotic Cells (%): 52%
  Population Normal (%): 100%
  Population Pyknosed Nuclei (%): 37% and 30%
  Total Cell Count: 166 and 138
[2]
  Population Fragmented Nuclei (%): 15% and 22%
  Population Healthy Nuclei (%): 55% and 64%
  Population Hoechst High Intensity Objects (%): 0%
  Population Mitotic Cells (%): 51%
  Population Normal (%): 100%
  Population Pyknosed Nuclei (%): 30%
  Total Cell Count: 180 and 311
[3]
  Population Fragmented Nuclei (%): 9% and 14%
  Population Healthy Nuclei (%): 54% and 50%
  Population Hoechst High Intensity Objects (%): 0%
  Population Normal (%): 100% and 99%
  Total Cell Count: 142 and 175
[4]
  Population Fragmented Nuclei (%): 18% and 28%
  Population Healthy Nuclei (%): 57% and 60%
  Population Hoechst High Intensity Objects (%): 0%
  Population Mitotic Cells (%): 29% and 31%
  Population Normal (%): 99%
  Population Pyknosed Nuclei (%): 10%
  Total Cell Count: 214 and 336
[5]
  Population Fragmented Nuclei (%): 14% and 21%
  Population Healthy Nuclei (%): 55% and 59%
  Population Hoechst High Intensity Objects (%): 0% and 1%
  Population Mitotic Cells (%): 36% and 22%
  Population Normal (%): 100% and 98%
  Population Pyknosed Nuclei (%): 29% and 19%
  Total Cell Count: 147 and 164
[6]
  Population Fragmented Nuclei (%): 28% and 31%
  Population Healthy Nuclei (%): 62% and 61%
  Population Hoechst High Intensity Objects (%): 0%
  Population Mitotic Cells (%): 4% and 13%
  Population Normal (%): 100% and 99%
  Population Pyknosed Nuclei (%): 9%
  Total Cell Count: 253 and 402

## CS(=O)(=O)c1ccc(C(=O)Nc2cccc(COc3ccc(Br)cc3CN3CCC[C@H](O)C3)c2)c(Cl)c1.O=CO
[1]
  Population Healthy Nuclei (%): 71% and 60%
  Population Hoechst High Intensity Objects (%): 0%
  Population Mitotic Cells (%): 55% and 58%
  Population Pyknosed Nuclei (%): 17% and 22%
  Total Cell Count: 200 and 202
[2]
  Population Healthy Nuclei (%): 52% and 60%
  Population Hoechst High Intensity Objects (%): 0%
  Population Mitotic Cells (%): 49% and 62%
  Population Pyknosed Nuclei (%): 18%
  Total Cell Count: 221 and 338
[3]
  Population Healthy Nuclei (%): 72% and 64%
  Population Hoechst High Intensity Objects (%): 0%
  Population Mitotic Cells (%): 38% and 53%
  Population Pyknosed Nuclei (%): 21%
  Total Cell Count: 214 and 180
[4]
  Population Healthy Nuclei (%): 50% and 65%
  Population Hoechst High Intensity Objects (%): 0%
  Population Mitotic Cells (%): 35% and 26%
  Population Pyknosed Nuclei (%): 21% and 12%
  Total Cell Count: 261 and 390
[5]
  Population Healthy Nuclei (%): 73% and 72%
  Population Hoechst High Intensity Objects (%): 0%
  Population Mitotic Cells (%): 20% and 29%
  Population Pyknosed Nuclei (%): 12%
  Total Cell Count: 198 and 185
[6]
  Population Healthy Nuclei (%): 54% and 63%
  Population Hoechst High Intensity Objects (%): 0%
  Population Mitotic Cells (%): 10% and 9%
  Population Pyknosed Nuclei (%): 7%
  Total Cell Count: 285 and 416

## CS(=O)(=O)c1ccc(C(=O)Nc2cccc(COc3ccc(Br)cc3CN[C@H]3CCC[C@@H]3O)c2)c(Cl)c1.O=CO
[1]
  Population Apoptotic (%): 24% and 46%
  Population Healthy Nuclei (%): 71% and 64%
  Population Hoechst High Intensity Objects (%): 0%
  Population Mitotic Cells (%): 75% and 53%
  Population Normal (%): 99% and 100%
  Population Pyknosed Nuclei (%): 20%
  Total Cell Count: 223 and 167
[2]
  Population Apoptotic (%): 52% and 50%
  Population Healthy Nuclei (%): 43% and 57%
  Population Hoechst High Intensity Objects (%): 1% and 0%
  Population Mitotic Cells (%): 47% and 50%
  Population Normal (%): 98% and 99%
  Population Pyknosed Nuclei (%): 42%
  Total Cell Count: 187 and 221
[3]
  Population Apoptotic (%): 44% and 73%
  Population Healthy Nuclei (%): 68% and 59%
  Population Hoechst High Intensity Objects (%): 0%
  Population Normal (%): 100%
  Total Cell Count: 219 and 171
[4]
  Population Apoptotic (%): 62% and 72%
  Population Healthy Nuclei (%): 58% and 51%
  Population Hoechst High Intensity Objects (%): 0%
  Population Mitotic Cells (%): 37% and 27%
  Population Normal (%): 99% and 97%
  Population Pyknosed Nuclei (%): 32%
  Total Cell Count: 202 and 182
[5]
  Population Apoptotic (%): 75% and 70%
  Population Healthy Nuclei (%): 70% and 68%
  Population Hoechst High Intensity Objects (%): 0%
  Population Mitotic Cells (%): 24% and 29%
  Population Normal (%): 99% and 100%
  Population Pyknosed Nuclei (%): 20%
  Total Cell Count: 218 and 154
[6]
  Population Apoptotic (%): 87% and 86%
  Population Healthy Nuclei (%): 71% and 55%
  Population Hoechst High Intensity Objects (%): 0% and 1%
  Population Normal (%): 99% and 98%
  Population Pyknosed Nuclei (%): 20%
  Total Cell Count: 197 and 190

## C[C@@H](Oc1cc(-n2cnc3ccc(OC4CCN(C)CC4)cc32)sc1C(N)=O)c1ccccc1Cl [GSK-579289A]
[1]
  Population Apoptotic (%): 45% and 36%
  Population Fragmented Nuclei (%): 21% and 15%
  Population Healthy Nuclei (%): 62% and 60%
  Population Hoechst High Intensity Objects (%): 0%
  Population Membrane Permeable-Phenotype (%): 7% and 10%
  Population Mitochondria Different-Phenotype (%): 1% and 3%
  Population Mitotic Cells (%): 54% and 63%
  Population Normal (%): 99% and 100%
  Population Pyknosed Nuclei (%): 15% and 24%
  Population Tubulin-Different-Phenotype (%): 40% and 48%
  Total Cell Count: 296 and 182
[2]
  Population Apoptotic (%): 40% and 46%
  Population Fragmented Nuclei (%): 13% and 23%
  Population Healthy Nuclei (%): 60% and 59%
  Population Hoechst High Intensity Objects (%): 0%
  Population Membrane Permeable-Phenotype (%): 5% and 13%
  Population Mitochondria Different-Phenotype (%): 12% and 13%
  Population Mitotic Cells (%): 59% and 53%
  Population Normal (%): 100%
  Population Pyknosed Nuclei (%): 26% and 17%
  Population Tubulin-Different-Phenotype (%): 84% and 85%
  Total Cell Count: 323 and 282
[3]
  Population Apoptotic (%): 54% and 58%
  Population Fragmented Nuclei (%): 18% and 23%
  Population Healthy Nuclei (%): 63% and 57%
  Population Hoechst High Intensity Objects (%): 1% and 0%
  Population Membrane Permeable-Phenotype (%): 3% and 2%
  Population Mitochondria Different-Phenotype (%): 3% and 5%
  Population Mitotic Cells (%): 45% and 41%
  Population Normal (%): 98% and 99%
  Population Pyknosed Nuclei (%): 18% and 19%
  Population Tubulin-Different-Phenotype (%): 43% and 40%
  Total Cell Count: 282 and 205
[4]
  Population Apoptotic (%): 79% and 73%
  Population Fragmented Nuclei (%): 16% and 25%
  Population Healthy Nuclei (%): 46% and 50%
  Population Hoechst High Intensity Objects (%): 0%
  Population Membrane Permeable-Phenotype (%): 2% and 6%
  Population Mitochondria Different-Phenotype (%): 38% and 39%
  Population Mitotic Cells (%): 20% and 26%
  Population Normal (%): 100% and 99%
  Population Pyknosed Nuclei (%): 37% and 23%
  Population Tubulin-Different-Phenotype (%): 88% and 92%
  Total Cell Count: 281 and 274
[5]
  Population Apoptotic (%): 65% and 85%
  Population Fragmented Nuclei (%): 21% and 25%
  Population Healthy Nuclei (%): 64% and 61%
  Population Hoechst High Intensity Objects (%): 1% and 0%
  Population Membrane Permeable-Phenotype (%): 4%
  Population Mitochondria Different-Phenotype (%): 2% and 5%
  Population Mitotic Cells (%): 34% and 14%
  Population Normal (%): 98% and 99%
  Population Pyknosed Nuclei (%): 14% and 12%
  Population Tubulin-Different-Phenotype (%): 44% and 38%
  Total Cell Count: 307 and 222
[6]
  Population Apoptotic (%): 97% and 94%
  Population Fragmented Nuclei (%): 18% and 24%
  Population Healthy Nuclei (%): 22% and 18%
  Population Hoechst High Intensity Objects (%): 1% and 0%
  Population Mitochondria Different-Phenotype (%): 46% and 48%
  Population Mitotic Cells (%): 2% and 5%
  Population Normal (%): 98% and 99%
  Population Pyknosed Nuclei (%): 58% and 57%
  Population Tubulin-Different-Phenotype (%): 77% and 93%
  Total Cell Count: 199 and 171
